Reference: ChEMBL document CHEMBL1156332, “Polysubstituted pyrazoles, part 6. Synthesis of some 1-(4-chlorophenyl)-4-hydroxy-1H-pyrazol-3-carbonyl derivatives linked to nitrogenous heterocyclic ring systems as potential antitumor agents” (2010)

Key:
Type in all cases: functional
CCRF-CEM = assay: Growth inhibition of human CCRF-CEM cells after 48 hrs by sulforhodamine B assay
Summary of the method: (§1)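 NCI 60-line panel, five concentrations (0.01–100 µM) from DMSO stock diluted in medium with gentamicin. Cells were plated 24 h before dosing, with time-zero plates fixed at drug addition, then exposed 48 h at 37 °C, 5% CO₂. Adherent cells were fixed with cold TCA (10% final) and suspension cells with 16% TCA. Staining used 0.4% SRB, solubilised in 10 mM Tris and read at 515 nm. GI₅₀ was taken from log concentration–% growth curves.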

HL-60(TB) = assay: Growth inhibition of human HL-60(TB) cells after 48 hrs by sulforhodamine B assay; conditions: HL-60, 48 h
Summary of the method: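 NCI 60-cell panel. Cells were preincubated 24 h at 37 °C in 5% CO2, then time-zero plates were TCA-fixed. Drugs were dissolved in DMSO and given at five concentrations (10-fold or half-log dilutions) for 48 h. Suspension cells were fixed with TCA (16% final), stained with 0.4% SRB and read at 515 nm. GI50 is the concentration giving 50% decrease in net growth, taken from log concentration–growth curves.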

MOLT-4 = assay: Growth inhibition of human MOLT4 cells after 48 hrs by sulforhodamine B assay; conditions: MOLT-4, 48 h; summary of the method: as §1
SR = assay: Growth inhibition of human SR cells after 48 hrs by sulforhodamine B assay
Summary of the method: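 Suspension leukemia line pre-incubated 24 h at 37 °C, 5% CO2; time-zero plates fixed at drug addition. Five drug concentrations were made by serial dilution from DMSO stocks and applied for 48 h. Settled cells were fixed with 80% TCA (16% final), stained with 0.4% SRB in 1% acetic acid, solubilized in 10 mM Tris base, and read at 515 nm. GI50 = concentration giving 50% decrease in net growth.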

A549 = assay: Growth inhibition of human A549 cells after 48 hrs by sulforhodamine B assay; conditions: A549, 48 h; summary of the method: as §1
EKVX = assay: Growth inhibition of human EKVX cells after 48 hrs by sulforhodamine B assay; summary of the method: as §1
NCI-H23 = assay: Growth inhibition of human NCI-H23 cells after 48 hrs by sulforhodamine B assay; conditions: NCI-H23, 48 h; summary of the method: as §1
[1] = Growth inhibition of human NCI-H322 cells after 48 hrs by sulforhodamine B assay; conditions: NCI-H322, 48 h; summary of the method: as §1
NCI-H522 = assay: Growth inhibition of human NCI-H522 cells after 48 hrs by sulforhodamine B assay; conditions: NCI-H522, 48 h; summary of the method: as §1
COLO 205 = assay: Growth inhibition of human COLO205 cells after 48 hrs by sulforhodamine B assay; conditions: COLO 205, 48 h; summary of the method: as §1
HCC 2998 = assay: Growth inhibition of human HCC2998 cells after 48 hrs by sulforhodamine B assay; conditions: HCC 2998, 48 h; summary of the method: as §1
SF-295 = assay: Growth inhibition of human SF295 cells after 48 hrs by sulforhodamine B assay; conditions: SF-295, 48 h; summary of the method: as §1
LOX IMVI = assay: Growth inhibition of human LOXIMVI cells after 48 hrs by sulforhodamine B assay; summary of the method: as §1
SK-MEL-2 = assay: Growth inhibition of human SK-MEL-2 cells after 48 hrs by sulforhodamine B assay; conditions: SK-MEL-2, 48 h
Summary of the method: (§2)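 Adherent lines plated and held 24 h at 37 °C, 5% CO2, 100% humidity; time-zero plates TCA-fixed at drug addition. Drugs from DMSO stocks were made into five concentrations by 10-fold or half-log serial dilution and applied for 48 h continuous exposure. Cells were fixed with cold TCA (10% final) for 60 min at 4 °C, then stained with 0.4% SRB in 1% acetic acid for 10 min. Dye was solubilized in 10 mM Tris base and read at 515 nm. GI50 was taken from log concentration–growth curves.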

SK-MEL-28 = assay: Growth inhibition of human SK-MEL-28 cells after 48 hrs by sulforhodamine B assay; conditions: SK-MEL-28, 48 h; summary of the method: as §2
SK-MEL-5 = assay: Growth inhibition of human SK-MEL-5 cells after 48 hrs by sulforhodamine B assay; conditions: SK-MEL-5, 48 h; summary of the method: as §2
A498 = assay: Growth inhibition of human A498 cells after 48 hrs by sulforhodamine B assay; conditions: A498, 48 h; summary of the method: as §1
CAKI-1 = assay: Growth inhibition of human Caki1 cells after 48 hrs by sulforhodamine B assay; conditions: CAKI-1, 48 h; summary of the method: as §1
RXF 393 = assay: Growth inhibition of human […] cells after 48 hrs by sulforhodamine B assay; conditions: RXF 393, 48 h; summary of the method: as §1
UO-31 = assay: Growth inhibition of human UO31 cells after 48 hrs by sulforhodamine B assay; conditions: UO-31, 48 h; summary of the method: as §2
PC-3 = assay: Growth inhibition of human PC3 cells after 48 hrs by sulforhodamine B assay; conditions: PC-3, 48 h; summary of the method: as §1
BT-549 = assay: Growth inhibition of human BT549 cells after 48 hrs by sulforhodamine B assay; conditions: BT-549, 48 h; summary of the method: as §1
T47D = assay: Growth inhibition of human T47D cells after 48 hrs by sulforhodamine B assay; summary of the method: as §2
[2] = Cytotoxicity against human CNS cancer cells after 48 hrs by sulforhodamine B assay; conditions: Cancer cell lines
Summary of the method: (§3)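 NCI five-dose screen: about 60 human tumour lines grouped into nine subpanels were plated and incubated 24 h before dosing. Compounds went in as DMSO stock and were diluted in medium to five final concentrations (0.01–100 µM). Exposure was 48 h continuous at 37 °C, 5% CO₂, followed by TCA fixation and SRB staining read at 515 nm. Per-line GI₅₀, TGI and LC₅₀ came from log concentration–% growth curves, averaged per subpanel as MG-MID.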

[3] = Cytotoxicity against human melanoma cells after 48 hrs by sulforhodamine B assay; conditions: Melanoma cell; summary of the method: as §3
[4] = Cytotoxicity against human ovarian cancer cells after 48 hrs by sulforhodamine B assay; conditions: Cancer cell lines; summary of the method: as §3

With `N#Cc1cnn(C(=O)c2nn(-c3ccc(Cl)cc3)cc2O)c1N` the GI50 (CCRF-CEM) was 280 nM, the GI50 (HL-60(TB)) was 330 nM and the GI50 (MOLT-4) was 290 nM. It also gave a GI50 (SR) of 280 nM, a GI50 (A549) of 200 nM and a GI50 (EKVX) of 380 nM. It also gave a GI50 (NCI-H23) of 370 nM, a GI50 [1] of 440 nM and a GI50 (NCI-H522) of 210 nM. For the same molecule, the GI50 (COLO 205) was 910 nM, the GI50 (HCC 2998) was 650 nM and the GI50 (SF-295) was 160 nM. For the same molecule, the GI50 (LOX IMVI) was 440 nM, the GI50 (SK-MEL-2) was 910 nM and the GI50 (SK-MEL-28) was 630 nM. It also gave a GI50 (SK-MEL-5) of 480 nM, a GI50 (A498) of 170 nM and a GI50 (CAKI-1) of 280 nM. It also gave a GI50 (RXF 393) of 510 nM, a GI50 (UO-31) of 300 nM and a GI50 (PC-3) of 330 nM. The GI50 (BT-549) was 290 nM, the GI50 (T47D) was 300 nM and the GI50 [2] was 320 nM. For the same molecule, the LC50 [2] was 74.7 µM, the TGI [2] was 23.1 µM and the GI50 [3] was 460 nM. It also gave a TGI [3] of 11.9 µM, a CC50 ([3]; read-out: LC50 (the source's name)) of 65 µM and a GI50 [4] of 500 nM. For the same molecule, the LC50 (50% lethal concentration) [4] was 88.5 µM and the TGI [4] was 19.6 µM.
